SIRT5 block – blocks human SIRT5 desuccinylation of peptide; Q9NXA8; inhibition, % at 15 µM; 1.1% of 330,000 active; AID 652115; Purified SirT5, succinyl-peptide AMC, trypsin-coupled fluorescence; in the data active = inhibition above about 15%
Target sequence (Q9NXA8 whole entry, looked up): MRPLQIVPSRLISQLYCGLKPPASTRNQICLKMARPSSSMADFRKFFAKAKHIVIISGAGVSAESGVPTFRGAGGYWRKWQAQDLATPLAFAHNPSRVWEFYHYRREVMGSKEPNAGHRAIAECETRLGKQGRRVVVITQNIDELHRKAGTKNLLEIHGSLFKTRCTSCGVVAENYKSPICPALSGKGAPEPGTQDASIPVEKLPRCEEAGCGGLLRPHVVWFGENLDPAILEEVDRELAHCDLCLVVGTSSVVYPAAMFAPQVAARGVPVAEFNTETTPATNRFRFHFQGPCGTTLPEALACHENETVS
FGF22 binding – FGF22 (human) thermal shift binding; Q9HCT0; recombinant FGF22 thermal shift, SYPRO orange fluorescence; percent of sucrose octasulfate shift, DMSO zero; activity (Tm shift, normalised), % at 9.99 µM; 1.5% of 340,000 active;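 active = mean Tm shift, scaled 0 neutral to 100 positive control, at about 1.3% or above, every replicate too, limit read from the data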
PGC1a acetyl inh – modulators of PGC1a acetylation. 0.17% of 350,000 active. U2OS PGC1a acetylation, AlphaScreen anti-acetyl-lysine; with virally co-expressed GCN5 acetyltransferase. inhibition, % at 15.6 µM;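 active = every replicate shows inhibition of at least 40%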
FN deposit inh – fibronectin deposition inhibition; AH1F fibroblasts, Alexa488-fibronectin deposition fluorescence, overnight; inhibition, % at 12.6 µM; 0.086% of 350,000 active;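 active = mean inhibition across replicates of 30% or more, regardless of how many single replicates reach that level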
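Schedule: 1 h cell adhesion before compound, then overnight fibronectin incubation; test system: AH1F fibroblast monolayer depositing Alexa488-labelled fibronectin into matrix; quantity: 10000 AH1F cells per well; probe or stimulus: fluorescent fibronectin at 24 nM final; signal: fluorescence, ex 485 nm, em 525 nm; evaluation: percent inhibition as loss of matrix-bound fibronectin fluorescence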
ERAP1 inh – ERAP1 (human) enzyme inhibition. Q9NZ08. inhibition, % at 10.7 µM. AID 652197. recombinant ERAP1, Leu-AMC fluorescence, 60 min. 0.15% of 340,000 active;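 active = mean replicate inhibition of at least 30%, or all replicates individually reaching that 30% level; inactive = mean below 30% and not every replicate reaching it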
Numbers stand for hits; i = inactive; nt = no result shown. The list is not random: actives were taken first. Their share in the collection is about 2.2%.

SMILES	SIRT5 block	FGF22 binding	PGC1a acetyl inh	FN deposit inh	ERAP1 inh
c1ccc(CN2CCC(N3CCC(N4CCCCCC4)CC3)CC2)cc1	32	nt	nt	nt	i
C[C@H](CO)N1C[C@H](C)[C@H](CN(C)C(=O)Nc2ccccc2)OCCCC[C@H](C)Oc2ccc(NS(C)(=O)=O)cc2C1=O	i	i	i	i	i
C[C@H]1CN([C@@H](C)CO)C(=O)c2cc(NC(=O)CCN3CCOCC3)ccc2O[C@@H]1CN(C)C(=O)Nc1ccc(F)cc1	i	i	i	i	i
COc1ccc([C@@H]2[C@@H]3C(=O)N(C(C)(C)C)C(=O)[C@@H]3[C@]3(Cc4ccc(Cl)cc4)C(=O)N(c4ccc(C)cc4)C(=O)N23)cc1	i	i	nt	i	i
CC(C)NC(=O)N(C)C[C@@H]1Oc2ncc(C#CCC3CCCC3)cc2C(=O)N([C@H](C)CO)C[C@H]1C	i	i	i	i	i
C[C@H]1CCCCO[C@H](CN(C)Cc2ccc(C(F)(F)F)cc2)[C@@H](C)CN([C@@H](C)CO)C(=O)c2cc(NS(=O)(=O)c3ccc(F)cc3)ccc2O1	22.7	i	i	i	i
CO[C@@]1(NC(=O)CSCC#N)C(=O)N2C(C(=O)O)=C(CSc3nnnn3C)CS[C@@H]21	i	1.5	i	i	i
COc1ccc(S(=O)(=O)N2CCN(C(=S)NC3CCCCC3)CC2)cc1	i	43	i	i	i
COc1cccc(NC(=O)N[C@H]2CC[C@H](CC(=O)Nc3ccc(-c4ccccc4)cc3)O[C@@H]2CO)c1	nt	i	i	i	i
CCOC(=O)C1=CCN(S(=O)(=O)c2ccc(C)cc2)C1c1ccc(C)cc1 (stereo not given)	i	i	i	i	i
N#Cc1cccc(NS(=O)(=O)c2ccc(S(=O)(=O)N3CCOCC3)cc2)c1	i	i	i	i	i
O=C(c1ccc(C(F)(F)F)cc1)C1CCCN(C(=O)CCN2CCCO2)C1 (stereo not given)	i	44	i	i	i
CS(=O)(=O)N1CCC(C(=O)NCCc2ccccc2)CC1	nt	nt	i	nt	i
C/C(=N\NC(=O)c1ccc(CSc2nncn2C)cc1)c1cccs1	i	43	nt	i	i
COc1cc(/C=C/C(=O)O)ccc1S(=O)(=O)N1CCCc2ccccc21	i	43	i	i	i
N/C(Cc1cccc2ccccc12)=N\OC(=O)c1ccc2c(c1)OCO2	i	44	i	i	i
Nc1nnnn1CC(=O)N/N=C/c1cc([N+](=O)[O-])ccc1Cl	i	43	i	i	i
CC1CN(S(=O)(=O)c2cccc(C(=O)NCCc3ccc(S(N)(=O)=O)cc3)c2)CC(C)O1 (stereo not given)	nt	43	i	i	i
CCCCCCn1cc(CN2CC(N3CCSCC3)CS2(=O)=O)nn1 (stereo not given)	17.4	i	nt	i	i
Cc1cc(C)n(-c2cccc(C(=O)O)c2)n1	i	44	i	i	i
COc1ccc(NC(=O)N[C@H]2CC[C@H](CC(=O)NC3CCCCC3)O[C@@H]2CO)cc1	i	i	i	i	i
CC(C)CCNC(=O)C1CCCN1C(=O)NC1CCCCC1 (stereo not given)	nt	nt	i	nt	nt
C[C@@H]1CCCCO[C@@H](CN(C)C(=O)Nc2ccc(C(F)(F)F)cc2)[C@H](C)CN([C@@H](C)CO)C(=O)c2cc(NS(=O)(=O)c3ccc(Cl)cc3)ccc2O1	19	i	i	nt	i
c1ccc(Nc2cc(-c3ccccc3)nc3ncnn23)cc1	i	i	nt	nt	i
CC#CCOCC1CN(C)C(=O)O1 (stereo not given)	nt	43	i	i	i
SMILES	SIRT5 block	FGF22 binding	PGC1a acetyl inh	FN deposit inh	ERAP1 inh
COCC(=O)N1[C@@H](CO)[C@@H](c2ccccc2)C12CN(C(=O)NC1CCCCC1)C2	i	i	i	nt	i
CCC(=O)Nc1ccc2c(c1)C(=O)N(C)C[C@H](OC)[C@H](C)CN(C(=O)c1ccccc1F)[C@H](C)CO2	i	i	i	i	i
Cc1cc(NC(=S)NC(=O)CC(C)C)ccc1Br	i	35	i	nt	i
CN(C)CCn1nnnc1SCC1=C(C(=O)O)N2C(=O)[C@@H](NC(=O)Cc3csc(N)n3)[C@H]2SC1	i	i	i	i	i
N#C/C(=C(/O)COC(=O)c1ccc(C#N)cc1)c1nc2ccccc2s1	i	44	i	i	i
COc1ccc(S(=O)(=O)N(C)[C@H]2C[C@H]3c4cc(-c5ccccc5)ccc4CCN3C(=O)[C@H]2[C@H](C)O)cc1	i	i	i	i	nt
CC(=O)Nc1ccc2c(c1)C(=O)N(C)[C@@H]1CC[C@@H](CC(=O)NCc3ccc(F)cc3)O[C@H]1CO2	i	i	i	i	i

Source: PubChem (Broad Institute)
